In assay [1] the test system is T1, Lysosomal acid glucosylceramidase (Homo sapiens), P04062 [N409S].
T1 sequence (whole entry): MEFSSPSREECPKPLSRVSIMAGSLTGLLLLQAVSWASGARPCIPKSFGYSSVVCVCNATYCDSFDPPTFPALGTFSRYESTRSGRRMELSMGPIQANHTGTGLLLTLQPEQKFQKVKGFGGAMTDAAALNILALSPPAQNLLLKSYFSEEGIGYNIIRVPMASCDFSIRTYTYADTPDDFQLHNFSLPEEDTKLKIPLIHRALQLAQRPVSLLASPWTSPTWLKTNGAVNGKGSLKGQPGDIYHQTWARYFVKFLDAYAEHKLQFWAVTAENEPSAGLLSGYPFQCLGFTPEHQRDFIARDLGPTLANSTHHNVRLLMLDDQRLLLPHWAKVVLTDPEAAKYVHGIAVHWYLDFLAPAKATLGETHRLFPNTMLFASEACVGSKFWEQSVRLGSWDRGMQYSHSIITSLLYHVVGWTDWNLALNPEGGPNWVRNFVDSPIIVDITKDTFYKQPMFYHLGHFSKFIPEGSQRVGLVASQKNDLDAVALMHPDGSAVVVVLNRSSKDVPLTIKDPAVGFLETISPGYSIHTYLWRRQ
The assay is described as follows: Increase of GCase N370S mutant trafficking to lysosomes in human fibroblast cells assessed as colocalization of Gcase with Lamp2 at 5 uM after 5 days by immunofluorescence method. Format: cell-based. An outline of the steps: (§1)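 Primary dermal fibroblasts from N370S/N370S Gaucher patients and a control, in chamber slides. Compounds given for five days, range 1 nM to 25 μM. Cells fixed in 3% paraformaldehyde and permeabilized with 0.1% Triton-X. Stained with rabbit anti-GCase R386 (1:500) and mouse anti-LAMP1 or LAMP-2 (1:100), then Alexa-conjugated secondaries and DAPI. Imaged by confocal microscopy for GC/LAMP2 colocalization.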

For assay [2], the target named is T2, Lysosomal acid glucosylceramidase (Homo sapiens) (UniProt P04062).
T2 sequence (whole entry): T1 sequence (whole entry) with S409N
Description: Increase of GCase trafficking to lysosomes in human fibroblast cells assessed as colocalization of Gcase with Lamp2 at 5 uM after 5 days by immunofluorescence method. Format: cell-based. An outline of the steps:
as §1

Assay [3] can be described thus: Inhibition of alpha-glucosidase.
Assay [4] in a line: Inhibition of alpha-galactosidase.
For assay [5], the target named is T2, Lysosomal acid glucosylceramidase (Homo sapiens). Description: Binding affinity to recombinant Gcase assessed as change in melting temperature at 500 uM by fluorescence thermal shift technique. A digest of the protocol:
(§2)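 Differential scanning fluorometry on recombinant wild-type GC at 2 μM final with SYPRO Orange, in 150 mM phosphate/citrate pH 4.8. 12-point DMSO dilution series, final 0.1–600 μM, 2% DMSO final; DMSO-only control. Heated 20 to 95 °C at 0.1 °C/s. Fluorescence read at 490 nm excitation, 575 nm emission. Tm derived from melt curves; shift is relative to the protein-only control.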

Assay [6] has the same target. Description: Binding affinity to recombinant Gcase assessed as change in melting temperature at 400 uM by fluorescence thermal shift technique. An outline of the steps: as §2
Assay [7] has the same target. Description: Binding affinity to recombinant Gcase assessed as change in melting temperature at 300 uM by fluorescence thermal shift technique. A digest of the protocol:
as §2

Assay [8] shares this target.
For assay [9] the target is unchanged. The source holds these as a separate data set.
The target is the same in assay [10]. The source holds these as a separate data set.
The target is the same in assay [11]. The source holds these as a separate data set.
Assay [12] shares this target. This is another data set of the same source.
Assay [13] shares this target. This is another data set of the same source.
Assay [14] shares this target. Description: Binding affinity to recombinant Gcase assessed as change in melting temperature at 600 uM by fluorescence thermal shift technique. A digest of the protocol: as §2
Assay [15] shares this target. The source holds these as a separate data set.

The values that follow come from ChEMBL document CHEMBL1671789, “Evaluation of quinazoline analogues as glucocerebrosidase inhibitors with chaperone activity” (J Med Chem, 2011).

Substitutions are numbered along the chain they refer to. Active and inactive are the calls of the source. Unless noted, the rule behind the calls is not given here.

Consider `COc1ccccc1S(=O)(=O)N1CCN(c2nc(-c3cccs3)nc3ccccc23)CC1`, for which the result in assay [1] and in assay [2] was Active. Besides, the result in assay [3] and in assay [4] was inactive. Moreover, the ΔTm in [5] is 7.69 °C; in assay [6], 8.09 °C; in assay [7], 7.48 °C; in assay [8], 6.86 °C; in [9] it was 3.97 °C; in assay [10], -0.76 °C. The ΔTm is -0.01 °C in [11], 0.55 °C in assay [12] and 0.6 °C in [13].

As for `O=S(=O)(c1ccc2c(c1)OCCO2)N1CCN(c2nc(-c3cccs3)nc3ccccc23)CC1`, the result in assay [1] and in [2] was Active. Moreover, the result in assay [3] and in [4] was inactive. Also, the ΔTm in assay [14] amounted to 24.3 °C; in assay [5] it was 23.4 °C; in [6] it was 22.8 °C; in [7] it was 22.8 °C; in assay [8], 20.7 °C; in assay [9], 19.3 °C. Besides, the ΔTm was 13.3 °C in [10]; 11.7 °C in assay [11]; 5.39 °C in [15]; 0.24 °C in [12]; 0.37 °C in assay [13].

In general, ΔTm refers to the shift of the melting midpoint relative to a reference.
